Test results as given in ChEMBL document CHEMBL2046419, “Antibacterial anthraquinone derivatives from a sea anemone-derived fungus Nigrospora sp” (J Nat Prod, 2012).
pIC50: −log10 of the molar value. ≈ marks a conversion by molar mass, not a printed value.

Columns and labels:
Bacillus subtilis = assay: Antibacterial activity against Bacillus subtilis ATCC 6633 after 24 hrs by serial dilution technique; assay type: functional; details: ATCC 6633, 24 h
Bacillus cereus [1] = assay: Antibacterial activity against Bacillus cereus ACCC 11077 after 24 hrs by serial dilution technique; assay type: functional; details: ACCC 11077, 24 h
Micrococcus luteus = assay: Antibacterial activity against Micrococcus luteus ATCC 49732 after 24 hrs by serial dilution technique; assay type: functional; details: ATCC 49732, 24 h
Staphylococcus aureus = assay: Antibacterial activity against Staphylococcus aureus ATCC 27154 after 24 hrs by serial dilution technique; assay type: functional; details: ATCC 27154, 24 h
Micrococcus = assay: Antibacterial activity against Micrococcus tetragenus ATCC 13623 after 24 hrs by serial dilution technique; assay type: functional; details: ATCC 13623, 24 h
Escherichia coli = assay: Antibacterial activity against Escherichia coli ATCC 25922 after 24 hrs by serial dilution technique; assay type: functional; details: ATCC 25922, 24 h
Vibrio anguillarum = assay: Antibacterial activity against Vibrio anguillarum ATCC 19019 after 24 hrs by serial dilution technique; assay type: functional; details: ATCC 19019, 24 h
Vibrio parahaemolyticus = assay: Antibacterial activity against Vibrio parahaemolyticus ATCC 17802 after 24 hrs by serial dilution technique; assay type: functional; details: ATCC 17802, 24 h
Staphylococcus albus = assay: Antibacterial activity against Staphylococcus albus ATCC 8799 after 24 hrs by serial dilution technique; details: ATCC 8799, 24 h
A549 = assay: Cytotoxicity against human A549 cells by MTT assay; assay type: functional, cell-based
Outline: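 A549 human lung cancer cells, MTT read-out, mitomycin as positive control; IC50 reported in μM.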

Bacillus cereus [2] = assay: Ratio of ciprofloxacin MIC to compound MIC for Bacillus cereus ACCC 11077; assay type: functional

SMILES	MIC (Bacillus subtilis) [µM]	MIC (Bacillus cereus [1]) [µM]	MIC (Micrococcus luteus) [µM]	MIC (Staphylococcus aureus) [µM]	MIC (Micrococcus) [µM]	MIC (Escherichia coli) [µM]	MIC (Vibrio anguillarum) [µM]	MIC (Vibrio parahaemolyticus) [µM]	MIC (Staphylococcus albus) [µM]	pIC50 (A549)	Ratio (Bacillus cereus [2])
COc1cc(O)c2c(c1O)C(=O)c1cc(C)c(OC(C)=O)cc1C2=O	12.5 (≈ 4.28 µg/mL)	50 (≈ 17.1 µg/mL)	> 200	> 200	> 200	> 200	> 200	> 200	> 200	–	–
COC1=CC(=O)c2c(O)c3c(c(O)c2C1=O)C[C@](C)(O)[C@H](OC(C)=O)[C@H]3O	> 200	3.12 (≈ 1.18 µg/mL)	> 200	> 200	3.12 (≈ 1.18 µg/mL)	> 200	> 200	> 200	> 200	5.57	–
COc1cc(OC(C)=O)c2c(c1O)C(=O)c1cc(C)c(O)cc1C2=O	> 200	> 200	> 200	> 200	> 200	> 200	> 200	> 200	> 200	–	–
COC1=CC(=O)c2c(cc3c(c2O)C[C@@H](O)[C@@](C)(O)C3)C1=O [NIGROSPORIN B]	0.312 (≈ 0.0949 µg/mL)	0.312 (≈ 0.0949 µg/mL)	10 (≈ 3.04 µg/mL)	1.25 (≈ 0.38 µg/mL)	0.625 (≈ 0.19 µg/mL)	1.25 (≈ 0.38 µg/mL)	1.25 (≈ 0.38 µg/mL)	0.625 (≈ 0.19 µg/mL)	2.5 (≈ 0.761 µg/mL)	5.48	–
COc1cc(O)c2c(c1O)C(=O)C1=C(C[C@@H](O)[C@@](C)(O)C1)C2=O	3.12 (≈ 0.999 µg/mL)	3.12 (≈ 0.999 µg/mL)	200 (≈ 64.1 µg/mL)	3.12 (≈ 0.999 µg/mL)	3.12 (≈ 0.999 µg/mL)	1.56 (≈ 0.5 µg/mL)	3.12 (≈ 0.999 µg/mL)	3.12 (≈ 0.999 µg/mL)	3.12 (≈ 0.999 µg/mL)	–	–
O=C(O)c1cn(C2CC2)c2cc(N3CCNCC3)c(F)cc2c1=O [CIPROFLOXACIN]	0.312 (≈ 0.103 µg/mL)	1.25 (≈ 0.414 µg/mL)	2.5 (≈ 0.828 µg/mL)	0.156 (≈ 0.0517 µg/mL)	0.039 (≈ 0.0129 µg/mL)	0.156 (≈ 0.0517 µg/mL)	0.078 (≈ 0.0258 µg/mL)	0.078 (≈ 0.0258 µg/mL)	0.312 (≈ 0.103 µg/mL)	–	–
COC1=CC(=O)c2c(O)c3c(c(O)c2C1=O)C[C@](C)(O)[C@H](OC(C)=O)C3	0.78 (≈ 0.283 µg/mL)	0.0488 (≈ 0.0177 µg/mL)	100 (≈ 36.2 µg/mL)	> 200	0.195 (≈ 0.0707 µg/mL)	> 200	0.0975 (≈ 0.0353 µg/mL)	0.78 (≈ 0.283 µg/mL)	200 (≈ 72.5 µg/mL)	5.28	25
COC1=CC(=O)c2c(O)c3c(c(O)c2C1=O)C[C@](C)(O)[C@H](O)[C@H]3O [BOSTRYCIN]	3.12 (≈ 1.05 µg/mL)	3.12 (≈ 1.05 µg/mL)	100 (≈ 33.6 µg/mL)	1.56 (≈ 0.525 µg/mL)	3.12 (≈ 1.05 µg/mL)	1.56 (≈ 0.525 µg/mL)	0.39 (≈ 0.131 µg/mL)	3.12 (≈ 1.05 µg/mL)	3.12 (≈ 1.05 µg/mL)	–	–
COc1cc(O)c2c(c1O)[C@H](O)[C@H]1C[C@](C)(O)[C@H](O)[C@@H](O)[C@@H]1C2=O [9ALPHA-HYDROXYHALOROSELLINIA A]	12.5 (≈ 4.25 µg/mL)	12.5 (≈ 4.25 µg/mL)	> 100	0.78 (≈ 0.265 µg/mL)	3.12 (≈ 1.06 µg/mL)	1.56 (≈ 0.531 µg/mL)	3.12 (≈ 1.06 µg/mL)	3.12 (≈ 1.06 µg/mL)	> 100	4.38	–
COc1cc(O)c2c(c1OC(C)=O)C(=O)c1cc(C)c(OC(C)=O)cc1C2=O	> 200	> 200	200 (≈ 76.9 µg/mL)	> 200	200 (≈ 76.9 µg/mL)	> 200	> 200	> 200	> 200	–	–
COc1cc(O)c2c(c1O)C(=O)c1cc(C)c(O)cc1C2=O	> 200	> 200	> 200	> 200	> 200	> 200	> 200	> 200	> 200	< 4.30	–
COc1cc(OC(C)=O)c2c(c1OC(C)=O)C(=O)c1cc(C)c(OC(C)=O)cc1C2=O	35 (≈ 14.9 µg/mL)	140 (≈ 59.7 µg/mL)	140 (≈ 59.7 µg/mL)	> 140	> 140	> 140	140 (≈ 59.7 µg/mL)	> 140	70 (≈ 29.8 µg/mL)	< 4.30	–
COc1cc(OC(C)=O)c2c(c1O)C(=O)c1cc(C)c(OC(C)=O)cc1C2=O	50 (≈ 19.2 µg/mL)	> 200	> 200	> 200	> 200	> 200	> 200	> 200	50 (≈ 19.2 µg/mL)	–	–
COc1cc(O)c2c(c1OC(C)=O)C(=O)c1cc(C)ccc1C2=O	> 200	> 200	> 200	> 200	> 200	> 200	> 200	> 200	> 200	–	–
COc1cc(O)c2c(c1O)[C@H](O)[C@H]1C[C@](C)(O)[C@H](O)C[C@@H]1C2=O	12.5 (≈ 4.05 µg/mL)	12.5 (≈ 4.05 µg/mL)	25 (≈ 8.11 µg/mL)	25 (≈ 8.11 µg/mL)	1.56 (≈ 0.506 µg/mL)	6.25 (≈ 2.03 µg/mL)	1.56 (≈ 0.506 µg/mL)	12.5 (≈ 4.05 µg/mL)	> 100	< 4.30	–
COC1=CC(=O)c2cc3c(c(O)c2C1=O)C[C@](C)(O)[C@H](O)[C@H]3O	0.625 (≈ 0.2 µg/mL)	10 (≈ 3.2 µg/mL)	20 (≈ 6.41 µg/mL)	2.5 (≈ 0.801 µg/mL)	1.25 (≈ 0.4 µg/mL)	2.5 (≈ 0.801 µg/mL)	2.5 (≈ 0.801 µg/mL)	1.25 (≈ 0.4 µg/mL)	5 (≈ 1.6 µg/mL)	5.34	–
CO[C@@]12[C@H](COC(N)=O)C3=C(C(=O)C(C)=C(N)C3=O)N1C[C@@H]1N[C@@H]12 [MITOMYCIN]	–	–	–	–	–	–	–	–	–	5.52	–
COc1cc(O)c2c(c1OC(C)=O)C(=O)c1cc(C)c(O)cc1C2=O	> 200	> 200	> 200	100 (≈ 34.2 µg/mL)	> 200	> 200	> 200	> 200	100 (≈ 34.2 µg/mL)	–	–
COc1cc(O)c2c(c1O)C(=O)c1cc(C)ccc1C2=O [AUSTROCORTIRUBIN]	> 200	> 200	> 200	> 200	> 200	> 200	> 200	> 200	> 200	< 4.30	–
COc1cc(O)c2c(c1O)[C@H](OC)[C@H]1C[C@](C)(O)[C@H](O)C[C@H]1C2=O	> 100	50 (≈ 16.9 µg/mL)	> 100	1.56 (≈ 0.528 µg/mL)	0.78 (≈ 0.264 µg/mL)	0.78 (≈ 0.264 µg/mL)	25 (≈ 8.46 µg/mL)	25 (≈ 8.46 µg/mL)	> 100	< 4.30	–
COc1cc(OC(C)=O)c2c(c1OC(C)=O)C(=O)c1cc(C)c(O)cc1C2=O	5 (≈ 1.92 µg/mL)	37.5 (≈ 14.4 µg/mL)	> 150	> 150	9.4 (≈ 3.61 µg/mL)	> 150	4.7 (≈ 1.81 µg/mL)	75 (≈ 28.8 µg/mL)	> 150	–	–
